PMC5594746 (Journal of biomolecular screening, 2016)
pEC50: −log10 of the molar value.

Key:
V2R + DOX = assay: V2R + Dox cAMP counterscreen; type: cell-based; conditions: Tet minus promoter inactive, no receptor protein made
In short: (§1)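 Cryopreserved cells carrying tet-regulated hV2R L83Q were thawed and plated at 2,000/well in growth medium. Compound was pin-added (0.4% DMSO), then incubated 17 h at 37 °C, 5% CO2. Cells were stimulated with 5 μM vasopressin (final) in serum-free medium containing 2.5 mM IBMX for 2 h. After 10 min at room temperature, cAMP-Glo was added (19 min), then Kinase-Glo (10 min). Luminescence, inversely proportional to cAMP, was read.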

[1] = test system: NDI associated V2R mutants; conditions: cited from earlier work
V2R = conditions: regardless of species tested; cited from earlier work
mutant hV2R [L83Q] = mutant hV2R [L83Q] (Homo sapiens, UniProt P30518, L83Q); assay: V2R pharmacoperone cAMP luminescence; type: cell-based; conditions: for activity as powder (active = EC50 ≤ 5 μM): de novo powder samples, titration assay, tested for the first time as powders
In short: as §1

Row | activity as powder (active = EC50 ≤ 5 μM) (mutant hV2R [L83Q]) | Compound | further results
1 | lack of activity | Cc1ccc2nc(NC(=O)c3cc(I)ccc3Cl)sc2c1 [SR-01000405773] | –
2 | lack of activity | O=C(Nc1nc2ccc(F)cc2s1)c1ccc(S(=O)(=O)N2CCCCC2)cc1 [SR-01000442043] | –
3 | lack of activity | Cc1ccc2nc(NC(=O)c3cccc(Cl)c3)sc2c1 [SR-01000461570] | –

Second part, the molecule before the results:

Row | Compound | activity as powder (active = EC50 ≤ 5 μM) (mutant hV2R [L83Q]) | further results
4 | CCOc1ccc2c(c1)C1(CCC(OCCN3CCOCC3)CC1)C(=O)N2S(=O)(=O)c1ccc(C(=O)NC(C)(C)C)cc1OC (stereo not shown) [SR121463] | – | response of + Dox cells (V2R + DOX): non-responsive; number of NDI associated V2R mutants on which active [1]: at least 8; Ki (V2R): low nanomolar
5 | CCN(CC)S(=O)(=O)c1ccc(C(=O)Nc2nc3ccc(Cl)cc3s2)cc1 [SR-01000392254] | lack of activity | –
6 | COc1ccc2nc(NC(=O)c3ccc(S(=O)(=O)N4CCCCC4)cc3)sc2c1 [SR-01000393329] | lack of activity | –
7 | COc1ccc(-c2csc(NC(=O)c3ccc(S(=O)(=O)N4CC(C)CC(C)C4)cc3)n2)cc1C (stereo not shown) [SR-01000443595] | – | pEC50 (mutant hV2R [L83Q]; de-novo powder sample, CRC format): 7.15
8 | CN[C@@H]1C[C@H]2O[C@@](C)([C@@H]1OC)n1c3ccccc3c3c4c(c5c6ccccc6n2c5c31)C(=O)NC4 [staurosporine, reference compound] | – | % activation, primary screen (mutant hV2R [L83Q]; singlicate, nominal 5.22 μM, normalized to SR121463 high control): ≤ −50%
